Results gathered from unrelated publications.
Protocols differ between the studies behind these lines.
Target: Tyrosine-protein kinase HCK (HCK, Homo sapiens, UniProt P08631)

The remaining binding of `Cn1cncc1[C@@](O)(COc1ccc(C#N)cc1-c1ccc(OC(F)(F)F)cc1)c1ccc(C#N)cc1` is reported as 100% (cell-free assay, competition with immobilised ligand; 1 µM).
`Cc1nn(C)cc1-c1nc2c(N3CCN(Cc4ccc(Cl)cc4)CC3)c(Cl)cnc2[nH]1` gave a remaining binding of 100% (binding, competition with immobilised ligand; 1 µM).
`N#CC1(c2ccccn2)CCN(Cc2cc(C(=O)O)c(=O)n3ccccc23)CC1` has a remaining binding of 100% (cell-free assay, competition with immobilised ligand; 1 µM).
`COc1cc(Nc2ncc(F)c(Nc3ccc4c(n3)NC(=O)C(C)(C)O4)n2)cc(OC)c1OC` has an inhibition of 98% (binding, competition with immobilised ligand; 10 µM).
With `COc1ncccc1-c1cnn2ccc(N3CCN(C(=O)OC(C)C)CC3)nc12` the remaining binding was 60% (binding, competition with immobilised ligand; 1 µM).
`Cn1cc(-c2cccc(N3CCc4c(sc5c4CC(C)(C)C5)C3=O)c2CO)cc(Nc2ccncn2)c1=O` gave an inhibition of 6% (enzyme activity, inhibitor; 1 µM).
`CC(C)(C)c1cc(C=C(C#N)C#N)cc(Br)c1O` gave a remaining activity of 66.1% (enzyme activity, inhibitor; 0.5 µM).
The remaining binding of `Nc1ncc(-c2nc(N3CCOCC3)nc(N3CCOCC3)n2)c(C(F)F)n1` is reported as 77% (binding, competition with immobilised ligand; 10 µM).
`O=c1[nH]c2ccccc2n1C1CCN(Cc2ccc(-c3[nH]c4cc5ncnc5cc4nc3-c3ccccc3)cc2)CC1` has a remaining signal of 99.6% (cell-free assay; 0.5 µM).
For `Cn1cc(-c2cc(F)cc(N3CCn4c(cc5c4CCCC5)C3=O)c2CO)cc(Nc2ccc(N3CCN(C4COC4)CC3)cn2)c1=O`, the inhibition was 9% (enzyme activity, inhibitor; 0.1 µM).
